Several values for one entry are separate records, joined by “and”; a condition that tells them apart may be missing. Equal entries are not always repeated.
How the values were obtained:
Type in all cases: toxicity, cell-based
[1] = test system: Fibroblast; assay: Multiplex assay against human fibroblast
How it was run: (§1)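 At seeding, live cells were stained with Hoechst33342, BioTracker Green Microtubule Cytoskeleton Dye, MitoTracker Red and Annexin V Alexa Fluor 680. After compound addition they were imaged on a CQ1 microscope at 37°C and 5% CO2, and CellPathfinder machine-learning gating sorted them into Hoechst high-intensity objects or normal cells, with normal cells further split into healthy, pyknosed or fragmented nuclei and pyknosed cells into mitotic or apoptotic. Tubulin, mitochondrial-mass and membrane-permeability phenotypes are given as per cents of cells with healthy nuclei.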

[2] = test system: HEK-293T; assay: Multiplex assay against HEK293T; conditions: human; how it was run: as §1
[3] = test system: U2OS; assay: Multiplex assay against U2OS; conditions: human; how it was run: as §1
[4] = 12 h, 1 µM, compound concentration 1 uM
[5] = 12 h, 10 µM, compound concentration 10 uM
[6] = 24 h, 1 µM, compound concentration 1 uM
[7] = 24 h, 10 µM, compound concentration 10 uM
[8] = 48 h, 1 µM, compound concentration 1 uM
[9] = 48 h, 10 µM, compound concentration 10 uM

C[C@@H]1CC(=O)Nc2cccc(-c3ccc4c(c3)c(-c3cnn(C)c3)nn4C)c2N1
Population Apoptotic (%) [1, 4]: 38%
Population Fragmented Nuclei (%) [1, 4]: 20% and 26%
Population Healthy Nuclei (%) [1, 4]: 63% and 47%
Population Hoechst High Intensity Objects (%) [1, 4]: 1% and 5%
Population Membrane Permeable-Phenotype (%) [1, 4]: 0% and 8%
Population Mitochondria Different-Phenotype (%) [1, 4]: 4% and 12%
Population Mitotic Cells (%) [1, 4]: 61%
Population Normal (%) [1, 4]: 98% and 94%
Population Pyknosed Nuclei (%) [1, 4]: 15% and 26%
Population Tubulin-Different-Phenotype (%) [1, 4]: 31% and 51%
Total Cell Count [1, 4]: 115 and 105
Population Apoptotic (%) [1, 5]: 40% and 30%
Population Fragmented Nuclei (%) [1, 5]: 17% and 11%
Population Healthy Nuclei (%) [1, 5]: 65% and 58%
Population Hoechst High Intensity Objects (%) [1, 5]: 5% and 6%
Population Membrane Permeable-Phenotype (%) [1, 5]: 1% and 7%
Population Mitotic Cells (%) [1, 5]: 59% and 69%
Population Normal (%) [1, 5]: 94% and 93%
Population Pyknosed Nuclei (%) [1, 5]: 17% and 30%
Population Tubulin-Different-Phenotype (%) [1, 5]: 63% and 68%
Total Cell Count [1, 5]: 161 and 126
Population Apoptotic (%) [1, 6]: 57% and 35%
Population Fragmented Nuclei (%) [1, 6]: 16% and 29%
Population Healthy Nuclei (%) [1, 6]: 67% and 50%
Population Hoechst High Intensity Objects (%) [1, 6]: 2% and 7%
Population Membrane Permeable-Phenotype (%) [1, 6]: 2% and 11%
Population Mitochondria Different-Phenotype (%) [1, 6]: 5% and 9%
Population Mitotic Cells (%) [1, 6]: 42% and 65%
Population Normal (%) [1, 6]: 97% and 92%
Population Pyknosed Nuclei (%) [1, 6]: 15% and 19%
Population Tubulin-Different-Phenotype (%) [1, 6]: 33% and 60%
Total Cell Count [1, 6]: 122 and 112
Population Apoptotic (%) [1, 7]: 75% and 42%
Population Fragmented Nuclei (%) [1, 7]: 19% and 13%
Population Healthy Nuclei (%) [1, 7]: 69% and 57%
Population Hoechst High Intensity Objects (%) [1, 7]: 10% and 5%
Population Membrane Permeable-Phenotype (%) [1, 7]: 0% and 1%
Population Mitotic Cells (%) [1, 7]: 25% and 57%
Population Normal (%) [1, 7]: 89% and 94%
Population Pyknosed Nuclei (%) [1, 7]: 11% and 29%
Population Tubulin-Different-Phenotype (%) [1, 7]: 66% and 76%
Total Cell Count [1, 7]: 158 and 119
Population Apoptotic (%) [1, 8]: 50% and 30%
Population Fragmented Nuclei (%) [1, 8]: 25% and 36%
Population Healthy Nuclei (%) [1, 8]: 60% and 50%
Population Hoechst High Intensity Objects (%) [1, 8]: 5% and 2%
Population Mitochondria Different-Phenotype (%) [1, 8]: 6% and 8%
Population Mitotic Cells (%) [1, 8]: 50% and 69%
Population Normal (%) [1, 8]: 94% and 97%
Population Pyknosed Nuclei (%) [1, 8]: 14% and 13%
Population Tubulin-Different-Phenotype (%) [1, 8]: 21% and 60%
Total Cell Count [1, 8]: 114 and 102
Population Apoptotic (%) [1, 9]: 92% and 60%
Population Fragmented Nuclei (%) [1, 9]: 17%
Population Healthy Nuclei (%) [1, 9]: 73% and 62%
Population Hoechst High Intensity Objects (%) [1, 9]: 3% and 4%
Population Membrane Permeable-Phenotype (%) [1, 9]: 0% and 6%
Population Normal (%) [1, 9]: 96% and 95%
Population Pyknosed Nuclei (%) [1, 9]: 8% and 19%
Population Tubulin-Different-Phenotype (%) [1, 9]: 68% and 69%
Total Cell Count [1, 9]: 162 and 122
Population Apoptotic (%) [2, 4]: 36% and 60%
Population Fragmented Nuclei (%) [2, 4]: 7% and 5%
Population Healthy Nuclei (%) [2, 4]: 76% and 77%
Population Hoechst High Intensity Objects (%) [2, 4]: 7%
Population Membrane Permeable-Phenotype (%) [2, 4]: 0%
Population Mitochondria Different-Phenotype (%) [2, 4]: 51% and 65%
Population Mitotic Cells (%) [2, 4]: 63% and 39%
Population Normal (%) [2, 4]: 92%
Population Pyknosed Nuclei (%) [2, 4]: 16%
Population Tubulin-Different-Phenotype (%) [2, 4]: 39% and 26%
Total Cell Count [2, 4]: 305 and 349
Population Apoptotic (%) [2, 5]: 49% and 38%
Population Fragmented Nuclei (%) [2, 5]: 8% and 5%
Population Healthy Nuclei (%) [2, 5]: 74% and 77%
Population Hoechst High Intensity Objects (%) [2, 5]: 5% and 12%
Population Membrane Permeable-Phenotype (%) [2, 5]: 0%
Population Mitochondria Different-Phenotype (%) [2, 5]: 72% and 86%
Population Mitotic Cells (%) [2, 5]: 50% and 62%
Population Normal (%) [2, 5]: 94% and 87%
Population Pyknosed Nuclei (%) [2, 5]: 17% and 16%
Population Tubulin-Different-Phenotype (%) [2, 5]: 62% and 56%
Total Cell Count [2, 5]: 384 and 345
Population Apoptotic (%) [2, 6]: 38% and 50%
Population Fragmented Nuclei (%) [2, 6]: 10% and 8%
Population Healthy Nuclei (%) [2, 6]: 74% and 79%
Population Hoechst High Intensity Objects (%) [2, 6]: 7% and 6%
Population Membrane Permeable-Phenotype (%) [2, 6]: 0%
Population Mitochondria Different-Phenotype (%) [2, 6]: 37% and 48%
Population Mitotic Cells (%) [2, 6]: 61% and 50%
Population Normal (%) [2, 6]: 92% and 93%
Population Pyknosed Nuclei (%) [2, 6]: 14% and 11%
Population Tubulin-Different-Phenotype (%) [2, 6]: 20% and 16%
Total Cell Count [2, 6]: 395 and 422
Population Apoptotic (%) [2, 7]: 43% and 57%
Population Fragmented Nuclei (%) [2, 7]: 9% and 8%
Population Healthy Nuclei (%) [2, 7]: 76% and 72%
Population Hoechst High Intensity Objects (%) [2, 7]: 2% and 5%
Population Membrane Permeable-Phenotype (%) [2, 7]: 0%
Population Mitochondria Different-Phenotype (%) [2, 7]: 62% and 68%
Population Mitotic Cells (%) [2, 7]: 56% and 42%
Population Normal (%) [2, 7]: 97% and 94%
Population Pyknosed Nuclei (%) [2, 7]: 13% and 19%
Population Tubulin-Different-Phenotype (%) [2, 7]: 37% and 28%
Total Cell Count [2, 7]: 472 and 381
Population Apoptotic (%) [2, 8]: 33% and 30%
Population Fragmented Nuclei (%) [2, 8]: 11% and 9%
Population Healthy Nuclei (%) [2, 8]: 80% and 81%
Population Hoechst High Intensity Objects (%) [2, 8]: 1% and 2%
Population Membrane Permeable-Phenotype (%) [2, 8]: 0%
Population Mitochondria Different-Phenotype (%) [2, 8]: 23% and 30%
Population Mitotic Cells (%) [2, 8]: 66% and 69%
Population Normal (%) [2, 8]: 98% and 97%
Population Pyknosed Nuclei (%) [2, 8]: 7% and 9%
Population Tubulin-Different-Phenotype (%) [2, 8]: 13%
Total Cell Count [2, 8]: 627 and 593
Population Apoptotic (%) [2, 9]: 43% and 42%
Population Fragmented Nuclei (%) [2, 9]: 13% and 12%
Population Healthy Nuclei (%) [2, 9]: 80% and 78%
Population Hoechst High Intensity Objects (%) [2, 9]: 4% and 2%
Population Membrane Permeable-Phenotype (%) [2, 9]: 0%
Population Mitochondria Different-Phenotype (%) [2, 9]: 44% and 53%
Population Mitotic Cells (%) [2, 9]: 56% and 57%
Population Normal (%) [2, 9]: 95% and 97%
Population Pyknosed Nuclei (%) [2, 9]: 6% and 9%
Population Tubulin-Different-Phenotype (%) [2, 9]: 16% and 20%
Total Cell Count [2, 9]: 636 and 521
Population Apoptotic (%) [3, 4]: 92% and 88%
Population Fragmented Nuclei (%) [3, 4]: 20% and 16%
Population Healthy Nuclei (%) [3, 4]: 73% and 75%
Population Hoechst High Intensity Objects (%) [3, 4]: 1%
Population Membrane Permeable-Phenotype (%) [3, 4]: 7% and 5%
Population Mitochondria Different-Phenotype (%) [3, 4]: 4% and 2%
Population Mitotic Cells (%) [3, 4]: 7% and 11%
Population Normal (%) [3, 4]: 98%
Population Pyknosed Nuclei (%) [3, 4]: 6% and 7%
Population Tubulin-Different-Phenotype (%) [3, 4]: 6% and 2%
Total Cell Count [3, 4]: 233 and 116
Population Apoptotic (%) [3, 5]: 86% and 33%
Population Fragmented Nuclei (%) [3, 5]: 29% and 21%
Population Healthy Nuclei (%) [3, 5]: 58% and 74%
Population Hoechst High Intensity Objects (%) [3, 5]: 2% and 1%
Population Membrane Permeable-Phenotype (%) [3, 5]: 11% and 7%
Population Mitochondria Different-Phenotype (%) [3, 5]: 11% and 7%
Population Normal (%) [3, 5]: 97% and 98%
Population Pyknosed Nuclei (%) [3, 5]: 12% and 4%
Population Tubulin-Different-Phenotype (%) [3, 5]: 8%
Population Apoptotic (%) [3, 6]: 95% and 100%
Population Fragmented Nuclei (%) [3, 6]: 20% and 22%
Population Healthy Nuclei (%) [3, 6]: 71% and 74%
Population Hoechst High Intensity Objects (%) [3, 6]: 2% and 1%
Population Membrane Permeable-Phenotype (%) [3, 6]: 5% and 1%
Population Mitochondria Different-Phenotype (%) [3, 6]: 2% and 1%
Population Mitotic Cells (%) [3, 6]: 4% and 0%
Population Normal (%) [3, 6]: 97% and 98%
Population Pyknosed Nuclei (%) [3, 6]: 7% and 4%
Population Tubulin-Different-Phenotype (%) [3, 6]: 2% and 0%
Total Cell Count [3, 6]: 294 and 152
Population Apoptotic (%) [3, 7]: 90% and 83%
Population Fragmented Nuclei (%) [3, 7]: 24% and 15%
Population Healthy Nuclei (%) [3, 7]: 63% and 78%
Population Hoechst High Intensity Objects (%) [3, 7]: 4% and 1%
Population Membrane Permeable-Phenotype (%) [3, 7]: 7% and 6%
Population Mitochondria Different-Phenotype (%) [3, 7]: 6% and 1%
Population Mitotic Cells (%) [3, 7]: 10% and 16%
Population Normal (%) [3, 7]: 95% and 98%
Population Pyknosed Nuclei (%) [3, 7]: 11% and 6%
Population Tubulin-Different-Phenotype (%) [3, 7]: 3% and 4%
Total Cell Count [3, 7]: 266 and 97
Population Apoptotic (%) [3, 8]: 100%
Population Fragmented Nuclei (%) [3, 8]: 19% and 13%
Population Healthy Nuclei (%) [3, 8]: 73% and 77%
Population Hoechst High Intensity Objects (%) [3, 8]: 1%
Population Membrane Permeable-Phenotype (%) [3, 8]: 4% and 2%
Population Mitochondria Different-Phenotype (%) [3, 8]: 2%
Population Mitotic Cells (%) [3, 8]: 0%
Population Normal (%) [3, 8]: 98%
Population Pyknosed Nuclei (%) [3, 8]: 6% and 8%
Population Tubulin-Different-Phenotype (%) [3, 8]: 3% and 2%
Total Cell Count [3, 8]: 437 and 224
Population Apoptotic (%) [3, 9]: 100%
Population Fragmented Nuclei (%) [3, 9]: 28% and 23%
Population Healthy Nuclei (%) [3, 9]: 65% and 71%
Population Hoechst High Intensity Objects (%) [3, 9]: 3% and 4%
Population Membrane Permeable-Phenotype (%) [3, 9]: 8% and 3%
Population Mitochondria Different-Phenotype (%) [3, 9]: 3% and 0%
Population Mitotic Cells (%) [3, 9]: 0%
Population Normal (%) [3, 9]: 96% and 95%
Population Pyknosed Nuclei (%) [3, 9]: 5% and 4%
Population Tubulin-Different-Phenotype (%) [3, 9]: 5% and 3%
Total Cell Count [3, 9]: 394 and 149
